Assays:
[1] = biological target: T1, Muscarinic acetylcholine receptor M1 (Homo sapiens, UniProt P11229); assay: Agonist activity at human muscarinic M1 receptor expressed in HEK293T cells co-expressing Galpha subunit and PLC-beta3 by split luciferase complementation assay; type: cell-based
T1 sequence (P11229 whole entry): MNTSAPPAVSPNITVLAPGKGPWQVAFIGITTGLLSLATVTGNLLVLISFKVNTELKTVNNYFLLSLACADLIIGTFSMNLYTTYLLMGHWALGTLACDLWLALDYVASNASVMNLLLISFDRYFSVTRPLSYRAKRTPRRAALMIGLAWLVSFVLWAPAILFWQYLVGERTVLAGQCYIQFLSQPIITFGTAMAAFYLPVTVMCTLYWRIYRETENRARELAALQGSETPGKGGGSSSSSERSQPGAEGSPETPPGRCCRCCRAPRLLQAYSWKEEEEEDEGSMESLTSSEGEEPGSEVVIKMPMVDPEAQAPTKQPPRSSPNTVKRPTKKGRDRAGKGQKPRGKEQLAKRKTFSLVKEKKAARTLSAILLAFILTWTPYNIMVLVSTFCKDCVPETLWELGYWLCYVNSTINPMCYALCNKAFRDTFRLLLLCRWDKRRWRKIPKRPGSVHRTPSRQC

[2] = Chemical stability of the compound at 50 uM incubated for 120 mins under dark conditions by UV-vis spectroscopic analysis; type: physicochemical; settings: 2 h
[3] = biological target: Muscarinic acetylcholine receptor; assay: Displacement of [3H]-QNB from muscarinic receptor in rat brain membranes incubated for 45 mins under dark conditions by radioligand binding assay; type: cell membranes
How it was run: (§1)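 Rat brain cortex membranes (meninges and white matter removed, homogenized and centrifuged twice at 50,000 x g, stored at -80 °C). Each tube held 20 μg membrane protein, 200 pM [³H]QNB and competitor at varying concentrations in 10 mM Tris-HCl pH 7.0 with 6 mM MgCl₂, incubated 45 min at 25 °C. Nonspecific binding was defined with 2 μM atropine. Samples were filtered on glass fiber, washed twice with ice-cold buffer and counted by scintillation.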

[4] = biological target: Muscarinic acetylcholine receptor; assay: Displacement of [3H]-QNB from muscarinic receptor in rat brain membranes incubated for 45 mins under irradiation exposure at 365 nm by radioligand binding assay; type: cell membranes; how it was run: as §1

Compound	pEC50 [1]	Stability [2]	pIC50 [3]	pIC50 [4]
C[N+](C)(C)CC#CCOC1=NOCC1	8.9	–	–	–
C[N+](C)(CC#CCOC1=NOCC1)Cc1cc(F)c(/N=N\c2c(F)cccc2F)c(F)c1.[Br-]	7.14	Stable	–	–
C[N+](C)(CC#CCOC1=NOCC1)CCCCCC[N+](C)(C)CC#CCOC1=NOCC1	6.77	–	–	–
C[N+](C)(CC#CCOC1=NOCC1)CCCC[N+](C)(C)CC#CCOC1=NOCC1	6.49	–	–	–
C[N+](C)(CC#CCOC1=NOCC1)CCCCCCCC[N+](C)(C)CC#CCOC1=NOCC1	6.89	–	–	–
C[N+](C)(CC#CCOC1=NOCC1)CCCCCCCCCC[N+](C)(C)CC#CCOC1=NOCC1	7.86	–	–	–

Other lines, results leading:

pEC50 [1]	Stability [2]	pIC50 [3]	pIC50 [4]	Compound
7.2	Stable	5.25	5.4	C[N+](C)(CC#CCOC1=NOCC1)Cc1cc(F)c(/N=N/c2c(F)cccc2F)c(F)c1.[Br-]
8.97	Stable	6.82	6.44	C[N+](C)(CC#CCOC1=NOCC1)Cc1cc(F)c(/N=N/c2c(F)cc(C[N+](C)(C)CC#CCOC3=NOCC3)cc2F)c(F)c1.[Br-].[Br-]
7.49	Stable	–	–	C[N+](C)(CC#CCOC1=NOCC1)Cc1ccc(/N=N\c2ccc(C[N+](C)(C)CC#CCOC3=NOCC3)cc2)cc1.[Br-].[Br-]
5.49	Stable	5.15	5.13	C[N+](C)(CC#CCOC1=NOCC1)Cc1ccc(/N=N/c2ccccc2)cc1.[Br-]
8.3	Stable	–	–	C[N+](C)(CC#CCOC1=NOCC1)Cc1cc(F)c(/N=N\c2c(F)cc(C[N+](C)(C)CC#CCOC3=NOCC3)cc2F)c(F)c1.[Br-].[Br-]
5.68	Stable	–	–	C[N+](C)(CC#CCOC1=NOCC1)Cc1ccc(/N=N\c2ccccc2)cc1.[Br-]
